pIC50: −log10 of the molar value. A value given as a limit tells only on which side of the number the result lay.

The pIC50 is the IC50 on a negative log10 scale, so that one unit is a factor of ten.

Series [1] deals with Human betaherpesvirus 5. The series is described as follows: Antiviral activity against human cytomegalovirus by plaque reduction assay. In kind it is functional, organism-based. The method in brief:
(§1)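 Plaque reduction in HFF monolayers (MEM(E), 10% FBS) infected with a 0.2 mL inoculum of ca. 100 PFU HCMV Towne strain. Compounds were dissolved in the overlay medium. IC50 from linear regression of percent inhibition against log concentration, average of two or more experiments. Ganciclovir positive control.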
On the technique in general: Plaques are areas of infected cells; plaque reduction assays count them against a control.

In series [2] the test system is KB. The series can be described thus: Cytotoxicity (growth inhibition) against human epidermoid oral carcinoma KB cell line. The series is classed as functional, cell-based. The method in brief: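 KB cells grown in MEM(H) with 10% calf serum. Cytotoxicity measured by a staining method. IC50 from linear regression of percent inhibition against log drug concentration, average of two or more experiments.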

For series [3], the system named is Human alphaherpesvirus 1. The series is described as follows: Antiviral activity against herpes simplex virus type 1 using ELISA. The series is classed as functional, organism-based.
Series [4] has as its system Human betaherpesvirus 5. The series can be described thus: Antiviral activity against human cytomegalovirus (HCMV) in plaque reduction assay. The series is classed as functional, organism-based. The method in brief:
as §1

The subject of series [5] is HFF. The series can be described thus: Cytotoxicity produced in human foreskin fibroblasts (HFF) cells estimated by visual scoring of cells unaffected by virus infection. In kind it is ADME, cell-based. The method, boiled down:
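Uninfected HFF cells in the HCMV plaque-reduction plates were examined at 35-fold magnification on the day of plaque staining. Drug-induced cytopathology was scored 0–4. IC50 from regression of percent inhibition against log concentration, average of two or more experiments.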

In series [6] the test system is Human alphaherpesvirus 1. The series is described as follows: Antiviral activity against herpes simplex virus using ELISA. In kind it is functional, organism-based. Background: ELISA stands for enzyme-linked immunosorbent assay.
The test system of series [7] is Human betaherpesvirus 5. The series can be described thus: Antiviral activity against human cytomegalo virus using ELISA. In kind it is functional, organism-based. The method, boiled down:
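HCMV (Towne strain, plaque-purified isolate P0) measured by enzyme immunoassay in MRC-5 human embryonic lung cells grown in MEM(E) with 10% FBS. IC50 from linear regression of percent inhibition against log concentration, averaged over two or more experiments. Ganciclovir positive control.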

Series [8] in a line: Half life was determined. In kind it is ADME.
Series [9] has as its system Human alphaherpesvirus 1. The series is described as follows: Inhibitory concentration against HSV-1. The series is classed as functional, organism-based.

`CCOCn1cc(C(=N)S)c2c(OC)ncnc21`: in [1], the pIC50 is below 4.00.
The same measure, in the same setting: for `CCNc1ncnc2c1c(C(=N)S)cn2COCC` the value was below 4.00.
Take `CCCn1c(N)c(C#N)c2c(N)ncnc21`: the pIC50 was 4.82 in [2], 5.60 in series [3], 6.30 in series [4] and 4.00 in [5].
`COCCOCn1c(N(C)C)c(C#N)c2c(N)ncnc21`: the pIC50 in [2], in [1], in series [6] and in series [5] was below 4.00 in each case.
With `COCCOCn1cc(C#N)c2c(N)ncnc21`, the negative-log IC50 (pIC50) in series [2], in [6] and in series [5] was below 4.00 in each case.
In the case of `C=CCn1c(N)c(C#N)c2c(N)ncnc21`, the negative-log IC50 (pIC50) in series [2] is below 4.00; in series [3] it was 4.40; in [4], 5.72; in series [5], 4.00.
Compound `CCOCn1cc(C#N)c2c(N(C)C)ncnc21` showed a negative-log IC50 (pIC50) in [1] below 4.00.
Take `CCOCn1c(N)c(C(N)=O)c2c(N)ncnc21`: the pIC50 in [2], in series [1], in series [5] and in series [7] was below 4.00 each time.
With `CCOCn1cc(C(=N)S)c2c(N)ncnc21`, the figures for the negative logarithm of the IC50 (pIC50) in [2] and in series [5] were 4.22 and below 4.49, respectively.
In [1], `COCCOCn1cc(C(=N)S)c2c(S)ncnc21` had a negative logarithm of the IC50 (pIC50) below 4.00.
With `COCCOCn1c(N)c(C(N)=S)c2c(N)ncnc21`, the pIC50 was below 3.49 in series [2]; 5.30 in [1]; 4.00 in series [6]; below 4.00 in series [5]; 4.70 in series [7].
`CCNc1ncnc2c1c(C#N)cn2COCCOC`: the pIC50 in series [1] was below 4.00.
Same read-out and setting: under `CCOCn1cc(C#N)c2c(OC)ncnc21` stands below 4.00.
Still for that read-out and setting: under `CCOCn1cc(C#N)c2c(OCC)ncnc21` stands below 4.00; under `COCCOCn1cc(C#N)c2c(OC)ncnc21`, below 4.00.
In the case of `COCCOCn1c(Br)c(C#N)c2c(N)ncnc21`, the pIC50 in [2], in series [1] and in series [5] was below 4.00 each time.
`CCOCn1cc(C(=N)S)c2c(OCC)ncnc21` had a pIC50 in [1] below 4.00.
Still for that read-out and setting: under `COCCOCn1cc(C(=N)S)c2c(OC)ncnc21` stands below 4.00.
Consider `CCOCn1c(Br)c(C#N)c2c(N)ncnc21`, for which the pIC50 in series [2], in series [1] and in series [5] was below 4.00 in each case.
Regarding `Cc1ccc(Cn2c(N)c(C#N)c3c(N)ncnc32)cc1`, the negative-log IC50 (pIC50) in series [2] was below 4.00; in [3] it was 4.22; in [4] it was 6.52; in series [5], 4.49.
`CCOCn1c(N)c(C#N)c2c(N)ncnc21`: the pIC50 in series [2] was 3.86; in series [1], 5.14; in series [6], 4.17; in series [5] it was below 4.00; in [7], 4.92.
In turn, `COCCOCn1cc(C(=N)S)c2c(N(C)C)ncnc21` displayed a T1/2 in [8] of 150 h. The negative logarithm of the IC50 (pIC50) in series [1] was below 4.00.
In turn, `CCOc1ncnc2c1c(C#N)cn2COCCOC` showed a pIC50 in series [1] below 4.00.
The same measure, in the same setting: under `CCOCn1cc(C#N)c2c(S)ncnc21` stands below 4.00.
As to `COCCOCn1cc(C(N)=S)c2c(N)ncnc21`, the figures for the pIC50 in series [1] and in series [5] were 5.89 and below 4.00, respectively.
In turn, `COCCOCn1cc(C(=N)S)c2c(O)ncnc21` showed a negative-log IC50 (pIC50) in [1] below 4.00.
The same measure, in the same setting: for `CCOCn1cc(C#N)c2c(Cl)ncnc21` the value was below 4.00.
Consider `N#Cc1c(N)n(COCc2ccccc2)c2ncnc(N)c12`, for which the pIC50 in [2] is 3.93; in series [1] it was 5.55; in series [6], 4.90; in series [5] it was below 4.00; in series [7] it was 5.05.
Take `COCCOCn1cc(C#N)c2c(O)ncnc21`: the negative-log IC50 (pIC50) in series [1] is below 4.00.
With `Cc1cccc(Cn2c(N)c(C#N)c3c(N)ncnc32)c1`, the pIC50 in [2] is below 4.00; in series [3] it was below 4.00; in [4] it was 4.49; in series [5], 4.00.
In series [1], `CCOCn1cc(C(=N)S)c2c(NC)ncnc21` gave a pIC50 of 4.70.
Consider `NC(=S)c1c(N)n(COCc2ccccc2)c2ncnc(N)c12`, for which the negative-log IC50 (pIC50) is 3.65 in [2]; 4.80 in [1]; 4.22 in series [6]; below 4.00 in series [5]; 4.72 in series [7].
As for `COCCOCn1cc(C#N)c2c(N(C)C)ncnc21`, in [1], the negative logarithm of the IC50 (pIC50) is below 4.00.
`CCOCn1cc(C#N)c2c(NC)ncnc21` had a pIC50 in series [1] below 4.00.
With `NC(=O)c1c(N)n(COCc2ccccc2)c2ncnc(N)c12`, the pIC50 in series [2], in series [1], in series [5] and in series [7] was below 4.00 throughout.
In series [1], `COCCOCn1cc(C#N)c2cncnc21` had a pIC50 below 4.00.
On the same count and under the same terms, under `CCOCn1cc(C(=N)S)c2cncnc21` stands below 4.00.
For the compound `N#Cc1c(Br)n(COCc2ccccc2)c2ncnc(N)c12`, the negative-log IC50 (pIC50) in series [2], in series [1] and in series [5] was below 4.00 each time.
Turning to `CCOCn1cc(C#N)c2cncnc21`, the negative-log IC50 (pIC50) in series [1] was below 4.00.
With `COCCOCn1cc(C(=N)S)c2cncnc21`, the pIC50 in series [1] is below 4.00.
On to `N#Cc1c(N)n(Cc2ccccc2)c2ncnc(N)c12`, for which the negative-log IC50 (pIC50) in series [2] is 4.47; in [3] it was 5.00; in [4] it was 5.48; in series [5], 4.00.
For `COCCOCn1c(N)c(C(N)=O)c2c(N)ncnc21`, the negative logarithm of the IC50 (pIC50) in series [2], in series [1], in series [5] and in [7] was below 4.00 throughout.
In series [1], `CCNc1ncnc2c1c(C(=N)S)cn2COCCOC` gave a pIC50 below 4.00.
In the case of `CCOCn1cc(C(=N)S)c2c(O)ncnc21`, the pIC50 in series [1] was below 4.00.
With `CNc1ncnc2c1c(C(=N)S)cn2COCCOC`, the pIC50 is 4.52 in [9] and 4.70 in series [1].
On to `COCCOCn1cc(C#N)c2c(Cl)ncnc21`, for which the negative logarithm of the IC50 (pIC50) in [1] is below 4.00.
The same measure, in the same setting: for `CNc1ncnc2c1c(C#N)cn2COCCOC` the value was below 4.00.
In the case of `CCOCn1c(N)c(C(=N)S)c2c(N)ncnc21`, the pIC50 in [2] is below 3.49; in [1] it was 4.80; in [6] it was 4.00; in [5] it was below 4.00; in series [7], 4.35.
Consider `CCNc1ncnc2c1c(C#N)cn2COCC`, for which, in series [1], the pIC50 is below 4.00.
Consider `CNc1c(C#N)c2c(N)ncnc2n1COCCOC`, for which the pIC50 in series [2], in [1], in series [6] and in series [5] was below 4.00 in each case.
Regarding `COc1ccc(Cn2c(N)c(C#N)c3c(N)ncnc32)cc1`, the pIC50 is 4.30 in [2], 5.00 in [3], 5.05 in series [4] and 4.00 in series [5].
In series [1], `COCCOCn1cc(C#N)c2c(S)ncnc21` showed a negative logarithm of the IC50 (pIC50) below 4.00.
As to `CCOCn1cc(C#N)c2c(N)ncnc21`, the pIC50 in series [2], in [1] and in series [5] was below 4.00 throughout.
Regarding `CCOCn1cc(C#N)c2c(O)ncnc21`, the negative logarithm of the IC50 (pIC50) in series [1] is below 4.00.
Same read-out and setting: under `CCOCn1cc(C(=N)S)c2c(N(C)C)ncnc21` stands below 4.00.
In the case of `COCCOCn1c(N)c(C#N)c2c(N)ncnc21`, the negative-log IC50 (pIC50) in series [2] is 3.68; in series [1], 5.09; in series [6], below 4.00; in series [5], below 4.00; in [7] it was 5.05.
Consider `Nc1nc2c(ncn2COCCO)c(=O)[nH]1` [ACYCLOVIR], for which the negative logarithm of the IC50 (pIC50) in series [2], in series [1] and in [5] was below 4.00 in each case.
For the compound `Nc1nc2c(ncn2COC(CO)CO)c(=O)[nH]1` [GANCICLOVIR], the pIC50 in [2] is below 3.49; in series [5], below 4.00; in series [7] it was 5.66.

Values taken from ChEMBL document CHEMBL1129622, “Synthesis of non-nucleoside analogs of toyocamycin, sangivamycin, and thiosangivamycin: the effect of certain 4- and 4,6-substituents on the antiviral activity of pyrrolo[2,3-d]pyrimidines” (J Med Chem, 1996).
